# Bioassay records from PubChem BioAssay.
# Compounds with a hit are over-represented: about 4.6% of the library has one in this group of screens.
# FAS TE block: FAS thioesterase domain inhibitors, primary screen, biochemical, fluorescence intensity, uHTS | Fatty acid synthase (Homo sapiens), P49327 | recombinant FAS-TE, OMFH fluorogenic substrate, fluorescence endpoint | inhibition, % at 15 µM | actives 0.67% (n = 360,000);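 active means compounds whose normalised, plate-corrected inhibition of enzyme fluorescence in the single-dose primary screen is 50% or more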;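 further: 0% = DMSO with enzyme and 100% = substrate without enzyme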
# ALR H2O2 inh: inhibitors of human ALR sulfhydryl oxidase, primary screen, biochemical, H2O2 detection, HRP-luminol luminescence, single point. inhibition, % (test concentration not listed). AID 485317, 2010. FAD-linked sulfhydryl oxidase ALR (Homo sapiens), P55789. actives 3.8% (n = 290,000). purified ALR, DTT oxidation;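 active means mean replicate inhibition above about 79%, with every replicate also reaching it, limit read from the data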
# Target sequence (P55789 whole entry, looked up): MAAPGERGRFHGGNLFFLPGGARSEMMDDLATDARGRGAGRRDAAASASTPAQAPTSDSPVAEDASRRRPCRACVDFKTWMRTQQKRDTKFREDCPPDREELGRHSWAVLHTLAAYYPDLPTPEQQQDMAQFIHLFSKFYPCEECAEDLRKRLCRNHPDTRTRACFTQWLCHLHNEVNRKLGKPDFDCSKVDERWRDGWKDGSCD
# UCH37 inh: inhibitors of human UCH37 deubiquitinase, primary screen, biochemical, Ub-AMC cleavage, fluorescence | purified proteasome/UCH37 | inhibition, % (concentration not given with the values) | actives 0.33% (n = 330,000) | AID 588478, 2011;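 active means mean inhibition over replicate wells above about 20%, limit read from the data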;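 further: 0% = compound-free wells with enzyme and 100% = wells lacking proteasome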
#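 Reagent: Ub-AMC substrate; assay system: Proteasome-associated human UCH37 deubiquitinase; controls: no-proteasome and no-compound wells; read-out: % inhibition of Ub-AMC cleavage fluorescence; timing: 30 min preincubation with enzyme, 25 min cleavage at room temperature; signal: AMC fluorescence from Ub-AMC cleavage, excitation 355 nm, emission 460 nm; buffer or medium: Tris-HCl pH 7.4 plus ovalbumin, ATP-MgCl2, DTT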
# HDAC3 inhib: HDAC3 deacetylase inhibitors, primary screen, biochemical, fluorescence, cell-free homogeneous. Histone deacetylase 3 (Homo sapiens), O15379. recombinant HDAC3, fluorogenic peptide/trypsin coupled. inhibition, % at 8.3 µM. actives 0.15% (n = 320,000). AID 2718, 2010; in the data active means inhibition above about 26%, passing the limit was not always enough
# Rtt109 HAT inh: inhibitors of C. albicans Rtt109/Vps75 HAT, primary screen, biochemical, ThioGlo CoA-SH fluorescence, plate reader; Histone acetyltransferase RTT109 (Candida albicans (strain SC5314 / ATCC MYA-2876)), …; purified Rtt109/Vps75, 4 h; inhibition, % at 34.9 µM; actives 0.16% (n = 330,000);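 active means inhibition of at least 50% in every replicate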
# Target sequence (Q5AAJ8 whole entry, looked up): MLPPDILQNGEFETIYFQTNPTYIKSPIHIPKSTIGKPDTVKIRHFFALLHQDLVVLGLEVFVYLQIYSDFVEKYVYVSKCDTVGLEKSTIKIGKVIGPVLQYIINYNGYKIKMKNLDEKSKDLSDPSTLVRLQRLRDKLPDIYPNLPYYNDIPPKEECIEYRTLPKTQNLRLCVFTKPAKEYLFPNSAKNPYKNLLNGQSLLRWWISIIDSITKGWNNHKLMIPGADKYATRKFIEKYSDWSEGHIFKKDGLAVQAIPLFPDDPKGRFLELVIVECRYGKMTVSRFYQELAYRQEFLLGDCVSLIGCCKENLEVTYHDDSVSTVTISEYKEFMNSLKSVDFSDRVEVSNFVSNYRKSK
# PfM18AAP inh: PfM18AAP inhibitors, malaria aminopeptidase, primary screen, biochemical, QFRET, recombinant enzyme | AID 1822, 2009 | actives 1.2% (n = 290,000) | M18 aspartyl aminopeptidase (Plasmodium falciparum 3D7) | H-Glu-NHMec fluorogenic cleavage | inhibition, % at 7.35 µM;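 active means inhibition above the campaign mean inhibition over all tested compounds plus 3 SD, cut at about 28% in these data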;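 further: 0% = plate median of test compound wells and 100% = 2 mM ZnCl2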
# FAS-TE inh conf: FAS thioesterase domain inhibitors, confirmation, biochemical, fluorescence intensity, single concentration; shares compounds with FAS TE block; recombinant FAS-TE, OMFH fluorogenic substrate; inhibition, % at 15 µM; actives 45% (n = 2,300); AID 624325, 2012;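 active means compounds inhibiting the enzyme by at least 50% at 15 µM in any one of the replicates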;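 further: 0% = enzyme with DMSO only and 100% = wells lacking enzyme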
# * marks the source's active call; other numbers are inactive results; / = not tested or not shown.
SMILES,FAS TE block,ALR H2O2 inh,UCH37 inh,HDAC3 inhib,Rtt109 HAT inh,PfM18AAP inh,FAS-TE inh conf
NC(=O)c1ccc(NC(=O)C2CCCO2)cc1 (stereo unspecified),-7.1,-10.6,2.0,0.3,5.0,-16.4,/
O=C1OCCN1C(=O)[C@H]1[C@H](c2ccc(Cl)cc2)C(c2ccc(F)cc2)=NN1c1ccccc1,74.1*,/,-120.8,/,-0.6,/,32.2
Cc1cc2c3c(c1)C(C)(c1ccccc1)CC(C)(C)N3C(=O)C21C(C#N)=C(N)OC2=C1C(=O)CC(C)(C)C2 (stereo unspecified),20.4,-6.9,4.8,-2.3,25.3,4.3,/
O=C(Nc1ccccc1)C(Cl)C(=O)c1ccccc1 (stereo unspecified),51.3*,15.2,1.7,-5.0,5.8,14.9,40.1
O=C(N/N=C\c1ccc(Cl)cc1)C1=NOC2COC3(CCN(c4ccc([N+](=O)[O-])cc4)CC3)OCC12 (stereo unspecified),68.8*,-0.4,/,5.2,6.8,6.5,18.7
CCOc1ccc(NC(=O)c2cc([N+](=O)[O-])ccc2N2CCOCC2)cc1,55.0*,4.9,/,6.0,4.8,/,64.9*
O=C1OCCN1C(=O)[C@H]1[C@H](c2ccc([N+](=O)[O-])cc2)C(c2ccccc2)=NN1c1ccccc1,78.0*,/,2.8,/,-8.7,/,19.5
CCCCn1cnc2cc(NCc3ccncc3)ccc21,-6.5,18.6,1.6,-7.0,-3.1,8.8,/
C[C@@]12C(=O)Nc3ccc(Br)cc3C(=O)N1[C@H]1c3cc(Br)ccc3OC[C@@H]1[C@@H]2c1ccccc1,63.8*,-0.7,3.6,-1.2,9.0,/,23.0
O=C(NN=Cc1ccccc1Cl)c1ccncc1,/,/,1.7,/,/,/,/
N#Cc1cnn(Cc2ccccc2)c1N=CN1CCOCC1,/,/,-1.7,/,/,/,/
C=CC[C@@H](CC(=O)N[C@@H](CO)Cc1ccccc1)C(=O)N[C@H](COC(=O)[C@@H](CC=C)CC(=O)OC(C)(C)C)Cc1ccccc1,-4.6,0.1,0.7,-19.9,10.5,/,/
CCOC(=O)c1c(NC(=O)CSc2nc3cccnc3n2C)sc(C(C)=O)c1C,79.6*,-20.7,-3.6,-2.8,/,8.9,45.2
CCS(=O)(=O)N1CCN(c2ccccc2)CC1,-4.5,55.9,4.3,/,4.4,1.9,/
Cc1ccc(C(=O)C=CNCc2ccccc2)cc1,/,/,8.8,/,/,/,/
O=C(Nc1ccccc1)c1ccccc1NC(=O)[C@H]1CCCC[C@H]1C(=O)O,-1.7,5.4,2.3,-1.9,0.5,-7.7,/
COC(=O)[C@]1(Cc2ccccc2)N[C@H](CN(C)C(=O)Nc2ccc(C(F)(F)F)cc2)[C@@H]2C(=O)N(Cc3ccccc3)C(=O)[C@@H]21,62.9*,/,3.6,8.8,2.1,/,34.7
COc1ccc(CCNC(=O)c2c[nH]c3ccccc3c2=O)cc1OC,-6.2,0.5,5.1,-5.3,0.5,-13.2,/
CCN(Cc1ccccc1)C(=O)c1c[nH]c2ccc(S(=O)(=O)N(C)CCC#N)cc2c1=O,58.8*,-1.7,-35.6,-0.9,9.7,-2.6,67.0*
Oc1ccc(C=NNC2=NCCCCC2)cc1,/,/,-2.7,/,/,/,/
Cc1c[n+](C)ccc1CC1C([N+](=O)[O-])=C[N-]c2ncnn21 (stereo unspecified),-1.7,/,8.6,/,-0.7,21.2,/
C/C(C=NNC(=O)c1cc(C2CC2)[nH]n1)=C\c1ccccc1,/,/,5.7,/,/,/,/
Cc1ccc(CS(=O)Cc2ccc(C(=O)N3CCN(c4cccc(C)c4C)CC3)o2)cc1 (stereo unspecified),14.4,/,/,/,/,/,/
Cc1cccc(N2CCN(C(=O)CNC(=O)c3cccc([N+](=O)[O-])c3)CC2)c1C,85.0*,/,1.3,6.1,-4.9,-1.1,67.2*
Cc1cc(N/N=C\c2ccccc2)nc(-c2ccccc2O)n1,37.6,0.4,/,11.7,5.0,11.3,/
SMILES,FAS TE block,ALR H2O2 inh,UCH37 inh,HDAC3 inhib,Rtt109 HAT inh,PfM18AAP inh,FAS-TE inh conf
Nc1nc2ccc(Br)cc2s1,-2.1,/,/,/,/,/,/
COc1ccc(S(=O)(=O)c2cnc3ccc(OC)cc3c2N2CCC3(CC2)OCCO3)cc1,71.9*,-1.4,2.0,0.7,5.8,-0.7,59.6*
C[C@@]12C(=O)Nc3ccc(Cl)cc3C(=O)N1[C@H]1c3cc(Br)ccc3OC[C@@H]1[C@@H]2c1ccccc1,90.6*,0.3,4.3,0.1,-8.1,/,32.6
Cc1cc(=O)[nH]c(NN=Cc2c[nH]c3ccccc23)n1,/,/,3.7,/,/,/,/
CC1(C)CC(=O)C=C(c2ccc(COC(=O)c3ccccc3)cc2)C1=O,64.1*,/,/,/,/,/,43.2*
Cc1ccc(SCc2cc(=O)[nH]c(/N=C(\N)Nc3cccc4ccccc34)n2)cc1,57.8*,-2.1,/,-2.0,/,1.0,4.0
COc1ccc2c(c1)c(CC(=O)Nc1ccccc1OC)c(C)n2C(=O)c1ccc(Cl)cc1,51.6*,-9.6,6.5,1.9,7.5,0.5,12.2
OC1CCN(c2c3c(nc4cc(-c5cccc(F)c5)nn24)CCCC3)CC1,6.0,1.7,-87.3,0.5,-9.4,0.5,/
COC(=O)c1cc(C(=O)NCCN2C(=O)S/C(=C\c3cccs3)C2=O)cc([N+](=O)[O-])c1,60.4*,/,6.8,2.8,2.3,-2.0,5.4
CC1CCCC(C)N1N=Cc1ccccc1OC(F)F (stereo unspecified),/,/,1.8,/,/,/,/
O=C(c1ccc(-c2cccc(Cl)c2Cl)o1)N1CCOCC1,11.9,/,0.6,7.0,4.1,5.1,/
CC(=NNC(=O)c1c(Cl)c(C)nn1C)c1cccc(NC(=O)COc2ccc(Cl)cc2)c1,/,/,1.1,/,/,/,/
CC(/C=C/c1ccc2c(c1)OCO2)=NNC(=O)C(O)c1ccccc1 (stereo unspecified),/,/,0.7,/,/,/,/
CCC(CO)n1c(SCc2cc([N+](=O)[O-])cc3c2OCOC3)nc2ccccc2c1=O (stereo unspecified),53.6*,-7.8,3.2,10.9,3.0,-5.5,15.7
Cc1cccc(C2=NN(c3ccc(Br)cc3)[C@@H](C(=O)N3CCOC3=O)[C@@H]2c2ccc([N+](=O)[O-])cc2)c1,85.1*,/,6.2,/,-2.5,/,13.0
O=C(Oc1ccccc1C(=O)Nc1ccccc1)c1ccc(Br)c([N+](=O)[O-])c1,78.4*,96.6*,2.5,-23.1,0.1,-1.1,76.1*
COc1cccc(/C=N/N2CCOCC2)c1O,-11.5,55.1,/,5.1,-14.1,-8.6,/
CCCNC1=C(N(C(C)=O)c2cccc(F)c2)C(=O)c2ccccc2C1=O,-8.9,-124.0,18.7,3.8,6.8,9.9,/
CN(C)CCNc1nc2sc3c(c2c(=O)n1CCc1ccccc1)CCCCC3,59.8*,60.5,2.1,3.0,0.5,-10.4,56.1*
